In the library only some 2.4% were active in any assay of this set; here they are far more common.
Rad51 HR inh: Rad51 (human) homologous recombination inhibition; Q06609; hRad51 DNA strand exchange, fluorescence dequenching; inhibition, % at 10 µM; 200,000 compounds, 0.085% hits;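 active = inhibition above 40% at the single screening dose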;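 also: 0% = DMSO control wells and 100% = blanks with heterologous ssDNA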
Target sequence (Q06609 whole entry, looked up): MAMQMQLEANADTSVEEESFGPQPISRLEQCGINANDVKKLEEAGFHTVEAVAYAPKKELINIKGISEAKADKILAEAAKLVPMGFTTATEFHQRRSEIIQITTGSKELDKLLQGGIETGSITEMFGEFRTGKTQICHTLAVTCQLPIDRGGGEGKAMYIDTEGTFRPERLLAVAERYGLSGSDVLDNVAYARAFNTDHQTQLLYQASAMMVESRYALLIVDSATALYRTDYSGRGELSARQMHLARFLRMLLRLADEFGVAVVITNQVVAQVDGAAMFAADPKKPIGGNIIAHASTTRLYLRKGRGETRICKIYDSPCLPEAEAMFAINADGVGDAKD
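Assay system: Human Rad51 nucleoprotein filaments preassembled on unlabelled ssDNA | Reagent: Donor/quencher-labelled 47-bp dsDNA substrate | Doses: One concentration, 10 µM final | Times: 37 °C 15-min filament assembly, 30-min compound preincubation, 15-min exchange | Technique: Fluorescein emission 520 nm, excitation 485 nm | Benchmarks: Plate control and blank wells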
HMGR II inh: E. faecalis class II HMG-CoA reductase inhibition; purified E. faecalis HMGR, NADPH absorbance 340 nm kinetic; inhibition, % at 10 µM; 190,000 compounds, 0.41% hits; AID 1066;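 active = inhibition above a set limit, the median over all tested compounds plus 3 SD, cut at about 9.5% in these data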;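 also: enzyme runs in reverse so mevalonate oxidation gives rising NADPH absorbance; 0% = complete reaction with DMSO and 100% = background rate lacking mevalonate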
Yeast growth inh: chemicals that inhibit yeast BB579 growth in restrictive medium (lifespan-shortening candidates); S. cerevisiae BB579 growth, OD615, 48 h; inhibition, % at 10 µM; 140,000 compounds, 0.51% hits; AID 804;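 active = inhibition above a set limit, 3 SD over the mean compound inhibition, cut at about 44% in these data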
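Test system: DeaD yeast strain BB579 / Buffer or medium: restrictive glucose-based CSMM-D medium / Doses: single 10 µM dose / Schedule: 4 h cell preincubation, 48 h compound exposure, 30 °C humidified / Technique: culture absorbance at 615 nm / Controls: amphotericin B positive control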
Yeast life ext: extends the lifespan of yeast. 130,000 compounds, 0.68% hits. AID 775. S. cerevisiae growth with nicotinamide, OD615; deaD strain in restrictive glucose medium. inhibition of the nicotinamide effect, % at 10 µM;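 active = inhibition above a set limit, placed 3 SD over the median of all compounds, cut at about 26% in these data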;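 also: 0% = nicotinamide-treated wells and 100% = cells grown without nicotinamide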
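System: Modified budding yeast, DeaD strain | Buffer or medium: Restrictive glucose medium | Also added: 1.5 mM nicotinamide | Doses: 10 µM single point, 0.25% DMSO | Schedule: 48 h compound exposure at 30 °C, humidified | Detection: Absorbance at 615 nm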
Measles CPE: protection of cells from measles virus; AID 841; 140,000 compounds, 1.5% hits; protection (pct of control), % at 4 µM; Measles virus-infected cells, CPE protection, absorbance; in the data active = protection mostly above about 24%, no sharp cut-off; inactive = mostly below about 26%
Arbovirus inh: arbovirus infection inhibition. arbovirus infection cell-based antiviral screen. inhibition, % at 10 µM. 200,000 compounds, 0.37% hits. AID 1251; in the data active = inhibition above about 30%
* = called active by the depositor; nt = no result shown.

SMILES	Rad51 HR inh	HMGR II inh	Yeast growth inh	Yeast life ext	Measles CPE	Arbovirus inh
Clc1ccc(OCc2nc3ccccc3[nH]2)cc1	nt	-2	nt	nt	nt	-7
O=C(O)CSc1nnc(CNc2cccc(C(F)(F)F)c2)n1Cc1ccco1	2	-7	-14	-8	3	34*
COC(=O)c1ccsc1NC(=O)CN1C(=O)CCC1=O	2	nt	nt	nt	nt	0
CC(C(=O)N1CCc2ccccc21)n1cccc1 (configuration not stated)	-4	2	-17	-14	21	4
Cc1cccc(NC(=O)CSc2ccc(-c3ccc4c(c3)OCO4)nn2)c1C	4	17*	-28	1	4	-31
COc1cc(NC(=O)CN2CCC(Cc3ccccc3)CC2)c(C)cc1[N+](=O)[O-]	nt	-3	-10	3	70*	-1
O=C(N/N=C/c1ccc(Cl)cc1Cl)C(=O)NC1CC1	-12	-5	nt	nt	nt	-2
Cc1cc(=O)[nH]c(N/N=C/c2cn(CCC#N)nc2-c2ccccc2)n1	6	0	nt	nt	nt	5
Cc1ccc(Nc2cc(C)nn2-c2nc(C)cc(=O)[nH]2)cc1	5	-6	100*	-27	3	-26
Cc1csc(N/N=C/c2ccc(O)c([N+](=O)[O-])c2)n1	-3	-1	-68	-5	43	1
CCC(C)C(NC(=O)C1CCC(C)CC1)C(=O)NC(CCSC)C(=O)OC (configuration not stated)	2	-5	0	-6	23*	6
CN(Cc1nc(-c2cnccn2)no1)Cc1n[nH]c2c1CCCC2	-5	-3	nt	nt	nt	1
Cc1ccc(C(=O)NNC(=O)CCN2C(=O)C3CCCCC3C2=O)cc1 (configuration not stated)	3	-2	-16	-3	3	-6
COc1cc(OC)c(NC(=O)Cn2cccc2)cc1Cl	-1	3	4	-9	36	-10
Cc1ccc(C(=O)Nc2cccc(C(=O)N3CCOCC3)c2)cc1	-11	-5	3	-9	11	0
C=CCn1c(SCC(=O)N2CCCCC2)nc(O)cc1=O	11	-1	5	48*	5	6
COc1cc(-c2nc3ccc4ccccc4c3c3c2CCC3)cc(OC)c1O	6	0	-16	-13	3	-32
CC(C)(C)C(=O)NC1=NN(c2c(Cl)cc(Cl)cc2Cl)C(=O)C1	-65	-3	nt	nt	nt	-5
Cc1sc2ncnc(SCC(=O)N(C(C)C)C(C)C)c2c1C	13	11*	nt	nt	nt	6
CN(C)CCN1C(=O)NC(C)(c2ccc([N+](=O)[O-])cc2)C1=O (configuration not stated)	7	-5	nt	nt	nt	8
CCOCC(=O)Nc1nc2c(s1)C(=O)CC(C)(C)C2	-13	1	45*	-13	23	-1
O=C(Nc1ccc2c(c1)OCCO2)NC1(C(F)(F)F)Oc2ccccc2O1	2	5	-49	30*	11	-19
Cc1ccnc(N=Cc2c(O)ccc3oc4c(c23)CCCC4)c1	-39	-1	-54	45*	10	-4
Cc1cc(Nc2ccc(F)c(Cl)c2)n2ncnc2n1	0	4	-14	-7	4	-1
Cc1ccc([N+](=O)[O-])cc1NC(=O)Nc1onc(C)c1C	6	nt	nt	nt	nt	nt
SMILES	Rad51 HR inh	HMGR II inh	Yeast growth inh	Yeast life ext	Measles CPE	Arbovirus inh
CCOC(=O)c1c(-c2ccccc2)csc1/N=C/C1C(=O)CCCC1=O	nt	-5	-14	-8	53*	-3
Cc1ccc(SC(C)C(=O)Nc2cccc(N(C)S(C)(=O)=O)c2)cc1 (configuration not stated)	-3	-3	-11	-3	33*	5
COC(=O)c1ccccc1NC(=O)CSc1nnc(C(C)NC(=O)c2ccc(Cl)cc2Cl)n1C (configuration not stated)	-2	-7	-16	-6	12	5
Cc1noc(C)c1S(=O)(=O)NCCCN1CCN(Cc2ccccc2)CC1	nt	2	-23	-5	30*	12
CNC(=S)NNC(=O)c1cc(C(C)(C)C)nn1Cc1ccc(F)cc1	-4	nt	nt	nt	nt	nt
COc1ccc(C(=O)Nc2nc(C)c(C(=O)N(C)C)s2)cc1OC	8	-3	-3	-23	35*	4
Cc1nnsc1C(=O)NNC(=O)c1cccc2ccccc12	7	nt	nt	nt	nt	nt
NC(=O)c1sc2nc3c(c(-c4cccs4)c2c1N)CCCCC3	8	-4	-14	-1	61*	24
N#Cc1cccc(N=Cc2c(O)ccc3ccccc23)c1	-30	-2	-9	40*	10	12
N#Cc1cc(C(=O)c2ccccc2O)cn(-c2nccs2)c1=O	nt	-1	-32	16	3	-19
O=C(c1cc(C(=O)N2CCOCC2)c2nc3ccccc3n2c1)c1cc(Cl)cc(Cl)c1O	-2	nt	nt	nt	nt	nt
Cc1nn(CC(=O)OCC(=O)NC(C)c2ccccc2)c(C)c1[N+](=O)[O-] (configuration not stated)	-15	-4	nt	nt	nt	12
COc1ccccc1CN(Cc1nc2ccccc2c(=O)[nH]1)C(=O)Nc1cccc(C)c1	0	-4	6	66*	8	3
CCCCn1c(SCC(=O)Nc2nnc(CC)s2)nc2ccccc2c1=O	-4	-6	-72	-1	32*	-11
O=C(COC(=O)c1ccc(NS(=O)(=O)c2cccs2)cc1)Nc1nc2c(F)c(F)c(F)cc2s1	10	-3	nt	nt	nt	34*
CCOC(=O)c1c(-c2ccccc2)csc1NC(=S)N(CC)CC	-8	-18	-44	-1	29	37*
CCC[n+]1cn(/C(C(=S)Nc2cccc(Cl)c2C)=C(/[O-])c2ccc(OC)c(OC)c2)c2ccccc21	12	-7	nt	nt	nt	0
CCOC(=O)C(CC)Sc1nnc(COc2ccc(C)cc2)n1-c1ccccc1 (configuration not stated)	-4	-2	-23	nt	28*	3
CC(=O)NCC(=O)OCC(=O)c1ccc(C)c(C)c1	10	-6	12	-1	12	-1
O=C(/C(=N\O)n1cncn1)c1ccc(Cl)cc1Cl	10	-1	nt	nt	nt	-5
O=C(c1cccs1)N(c1ccc(F)cc1)C1C=CS(=O)(=O)C1 (configuration not stated)	-1	17*	nt	nt	nt	2
CCN(CC(=O)N1CCN(c2ccccc2)CC1)S(=O)(=O)c1ccc(C)cc1	nt	-6	-2	3	63*	2
O=C(COC(=O)CCSc1ccccc1Cl)NCc1ccco1	9	5	nt	nt	nt	-1
O=S(=O)(NC1CCCCC1Oc1ccccc1)c1ccccc1 (configuration not stated)	4	0	-14	-2	13	10
Cc1cnc(NC(=O)c2ccc(-c3nc4ccccc4s3)o2)s1	8	-1	-30	-10	18	51*

Compound activity deposited in PubChem by several laboratories.
